Activity calls are given as the source filed them. The rule behind the calls is not given here.
How the values were obtained:
Cryptosporidium parvum [1] = assay: Antiparasitic activity against Cryptosporidium parvum infected into human HCT-8 cells assessed as growth inhibition at 90 uM after 48 hrs; assay type: functional; settings: HCT-8, 48 h, read-out: GI
In short: (§1)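 Confluent HCT-8 monolayers inoculated with 8 × 10^5 excysted oocysts/ml, then infected cells treated with 90 μM compound (DMSO stock diluted in PBS) at 37°C in 5% CO2 (24 h per table footnote; 48 h per text). Fixed cells stained with rhodamine-labeled C3C3 mAb; meronts and gamonts counted in 30 fields/well, four replicate wells; percent inhibition and inhibition score versus medium control.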

Cryptosporidium parvum [2] = assay: Antimicrobial activity against Cryptosporidium parvum infected in SCID mouse assessed as decrease in oocyst shedding at 125 mg/kg/day, po for 2 weeks and measured 3 to 7 days after treatment; assay type: functional, organism-based
In short: (§2)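 Female C.B-17 SCID mice, 7 weeks old, infected orally with 1 × 10^7 oocysts in PBS; chronic infection allowed for 25 days. Compound suspended with polyvinylpyrrolidone, given orally at 250 (n=10) or 125 (n=10) mg/kg/day for 2 weeks; controls were PVP in water and untreated mice. Oocysts per 50 μl concentrated feces counted by IIF every 3 days; ANOVA with LSD.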

Cryptosporidium parvum [3] = assay: Antimicrobial activity against Cryptosporidium parvum infected in HCT8 cells assessed as decrease in parasite count at 22 to 90 uM after 48 hrs; assay type: functional, organism-based; settings: HCT-8
In short: (§3)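 HCT-8 monolayers inoculated with 8 × 10^5 oocysts/ml, then incubated with 90, 45 or 22 μM compound (DMSO stock diluted in PBS). Fixed cultures stained with rhodamine-C3C3 mAb; developmental stages (meronts, gamonts) counted per field over 30 fields, mean of four replicate wells ± SD; percent growth inhibition versus medium and inhibition score (0–4).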

Cryptosporidium parvum [4] = assay: Antimicrobial activity against Cryptosporidium parvum DE infected in HCT8 cells assessed as growth inhibition at 90 uM after 24 hrs; assay type: functional; settings: HCT-8, 24 h, read-out: GI; in short: as §1
Cryptosporidium parvum [5] = assay: Antimicrobial activity against Cryptosporidium parvum infected in SCID mouse assessed as decrease in oocyst shedding at 125 mg/kg/day, po for 2 weeks and measured every 3 days during treatment; assay type: functional, organism-based; in short: as §2
Cryptosporidium parvum [6] = assay: Antimicrobial activity against Cryptosporidium parvum infected in HCT8 cells assessed as growth inhibition rate at 22 to 90 uM after 48 hrs; assay type: functional, organism-based; settings: HCT-8; in short: as §3
Cryptosporidium parvum [7] = assay: Antiparasitic activity against Cryptosporidium parvum sprozoites assessed as growth inhibition at 90 uM after 48 hrs; assay type: functional; settings: read-out: GI
In short: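 Excysted sporozoite suspension incubated with 90 μM compound at 37°C for 30 min, then used to infect confluent HCT-8 monolayers. Developmental stages counted after rhodamine-C3C3 mAb staining, 30 fields/well, four replicate wells; percent inhibition versus medium control and inhibition score.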

HCT-8 = assay: Cytotoxicity against human HCT8 cells assessed as cell viability by MTT assay; assay type: cell-based
In short: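 HCT-8 cells exposed to compound and viability measured by MTT assay as percent viable cells.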

Cryptosporidium parvum [8] = assay: Antimicrobial activity against Cryptosporidium parvum infected in SCID mouse assessed as decrease in oocyst shedding at 250 mg/kg/day, po for 2 weeks and measured 3 to 7 days after treatment; assay type: functional, organism-based; in short: as §2
Cryptosporidium parvum [9] = assay: Antiparasitic activity against Cryptosporidium parvum infected into human HCT-8 cells assessed as growth inhibition at 45 uM after 48 hrs; assay type: functional; settings: HCT-8, 48 h, read-out: GI; in short: as §3
Cryptosporidium parvum [10] = assay: Antimicrobial activity against Cryptosporidium parvum infected in HCT8 cells assessed as growth inhibition at 90 uM pretreated for 30 min before infection measured after 48 hrs; assay type: functional; settings: HCT-8, read-out: GI
In short: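 HCT-8 cells preincubated with 90 μM compound at 37°C for 30 min, then infected with excysted oocysts (8 × 10^5/ml). Meronts and gamonts counted after rhodamine-C3C3 mAb staining, 30 fields/well, four replicate wells; percent inhibition versus medium control and inhibition score.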

Cryptosporidium parvum [11] = assay: Antiparasitic activity against Cryptosporidium parvum infected into human HCT-8 cells assessed as growth inhibition at 22 uM after 48 hrs; assay type: functional; settings: HCT-8, 48 h, read-out: GI; in short: as §3

In the case of `Oc1c(I)cc(I)cc1I`, the inhibition of growth at 90 µM (Cryptosporidium parvum [1]) was 96.5%, the Activity (Cryptosporidium parvum [2]) was “inactive” and the Activity (Cryptosporidium parvum [3]) was “Dose-dependent effect”. The inhibition of growth at 90 µM (Cryptosporidium parvum [4]) was 99.6%, the Activity (Cryptosporidium parvum [5]) was “Active” and the Activity (Cryptosporidium parvum [6]) was “Dose-dependent effect”. For the same molecule, the inhibition of growth at 90 µM (Cryptosporidium parvum [7]) was 27.8%, the Activity (HCT-8) was “Non-toxic” and the Activity (Cryptosporidium parvum [8]) was “inactive”. It also gave an inhibition of growth at 45 µM (Cryptosporidium parvum [9]) of 92.5%, an inhibition of growth at 90 µM (Cryptosporidium parvum [10]) of 36% and an inhibition of growth at 22 µM (Cryptosporidium parvum [11]) of 50.1%.

Source: ChEMBL document CHEMBL1255256, “Bobel-24 activity against Cryptosporidium parvum in cell culture and in a SCID mouse model” (Antimicrob Agents Chemother, 2008)
